In ChEMBL document CHEMBL3734686, “Synthesis, Photophysical Properties, and Biological Evaluation of trans-Bisthioglycosylated Tetrakis(fluorophenyl)chlorin for Photodynamic Therapy” (J Med Chem, 2015):
pEC50: −log10 of the molar value. Active and inactive are the calls of the source.

Key:
4T1 [1] = assay: Drug uptake in mouse 4T1 cells implanted in BALB/c mouse assessed per gram of tissue at 0.18 mg/kg, ip after 72 hrs by HPLC-based fluorescence analysis; format: ADME, organism-based; conditions: in vivo
Outline: (§1)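 Female BALB/c mice with 4T1 cells (1 × 10^6 in HBSS) implanted in left rear thigh; single i.p. dose, 7 in ethanol/PEG400/H2O (2/3/5) with 0.1% DMSO, mono-L-aspartyl chlorin e6 in saline; kept dark until sacrifice. Tissues washed, frozen, homogenized in CH3OH/DMSO/H2O (32/8/1), centrifuged 2300×g; supernatant analysed by HPLC with fluorescence detection; three animals per time point.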

4T1 [2] = assay: Induction of necrosis in mouse 4T1 cells implanted in BALB/c mouse at 5 mg/kg, ip irradiated at 48 J/cm2 measured at 1 day post PDT by […]-based fluorescence microscopic analysis; format: functional, organism-based; conditions: 0.18 mg/kg, in the assay text read “0.18 mg/kg” for “5 mg/kg”
Outline: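 Skin-plus-tumor slides from 4T1-bearing mice 1 day after PDT; proteinase K treatment, then dual apoptosis/necrosis detection reagent at room temperature in dark, washed in PBS, examined by fluorescence microscopy.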

HeLa = assay: Photocytotoxicity against human HeLa cells assessed as cell survival preincubated for 24 hrs followed by irradiation at 16 J/cm2 measured at 24 hrs by WST-8 assay; format: functional, cell-based; conditions: light or radiation study
Outline: (§2)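 Cells (5 × 10^3/well) in DMEM with 10% FCS, 24 h at 37°C, 5% CO2; photosensitizer 1–50000 nM (1% DMSO final) for 24 h, washed, fresh medium. Irradiated with 100-W halogen lamp through λ>500 nm or λ>600 nm cutoff filter to 16 J·cm−2; WST-8 absorbance at 450 nm 24 h later, survival normalized to no-drug wells.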

[3] = Photocytotoxicity against mouse B16-F1 cells assessed as cell survival preincubated for 24 hrs followed by irradiation at 16 J/cm2 measured at 24 hrs by WST-8 assay; format: functional, cell-based; conditions: B16-F1, light or radiation study; outline: as §2
4T1 [4] = assay: Photocytotoxicity against mouse 4T1 cells assessed as cell survival preincubated for 24 hrs followed by irradiation at 16 J/cm2 measured at 24 hrs by WST-8 assay; format: functional, cell-based; conditions: 4T1, light or radiation study; outline: as §2
[5] = Drug uptake in mitochondria of human Hela cells at 0.5 uM preincubated for 24 hrs followed by MitoTracker Green FM addition for 30 mins by CSLM analysis; format: ADME; conditions: 0.5 h
Outline: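 HeLa cells (1 × 10^4) plated 24 h, incubated 24 h with 0.5 µM final photosensitizer (1% DMSO), washed, stained 30 min with 250 nM MitoTracker Green FM in HBSS at 37°C, fixed in 4% paraformaldehyde. Confocal imaging: red λex 488/λem 650 nm; green λex 488/λem 505–530 nm.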

Plasma = assay: Drug uptake in BALB/c mouse plasma implanted with mouse 4T1 cells at 0.045 mg/kg, ip after 1 to 24 hrs by HPLC analysis; format: ADME, organism-based; conditions: in vivo
[6] = Drug uptake in BALB/c mouse large intestine implanted with mouse 4T1 cells assessed per gram of tissue at 0.18 mg/kg, ip after 6 hrs by HPLC-based fluorescence analysis; format: ADME, organism-based; conditions: in vivo
Outline: (§3)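 Female BALB/c mice bearing 4T1 thigh tumours received an i.p. dose in ethanol/PEG400/H2O (2/3/5) with 0.1% DMSO, or in saline, and were kept dark until killed. Tissues were weighed (100 mg), homogenised in CH3OH/DMSO/H2O (32/8/1) and centrifuged twice at 2300×g at 4°C. Supernatants were analysed by HPLC with fluorescence detection (λex 404/λem 654 nm or λex 400/λem 666 nm). n = 3 per time point.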

Kidney = assay: Drug uptake in BALB/c mouse kidney implanted with mouse 4T1 cells assessed per gram of tissue at 0.18 mg/kg, ip after 6 hrs by HPLC-based fluorescence analysis; format: ADME, organism-based; conditions: in vivo; outline: as §3
Spleen [7] = assay: Drug uptake in BALB/c mouse spleen implanted with mouse 4T1 cells assessed per gram of tissue at 0.18 mg/kg, ip after 6 hrs by HPLC-based fluorescence analysis; format: ADME, organism-based; conditions: in vivo; outline: as §1
Urinary bladder [8] = assay: Drug uptake in BALB/c mouse bladder implanted with mouse 4T1 cells assessed per gram of tissue at 0.18 mg/kg, ip after 6 hrs by HPLC-based fluorescence analysis; format: ADME, organism-based; conditions: in vivo; outline: as §3
4T1 [9] = assay: Drug uptake in mouse 4T1 cells implanted in BALB/c mouse assessed per gram of tissue at 0.18 mg/kg, ip after 6 hrs by HPLC-based fluorescence analysis; format: ADME, organism-based; conditions: in vivo; outline: as §1
Lung [10] = assay: Drug uptake in BALB/c mouse lung implanted with mouse 4T1 cells assessed per gram of tissue at 0.18 mg/kg, ip after 12 hrs by HPLC-based fluorescence analysis; format: ADME, organism-based; conditions: in vivo; outline: as §3
Heart [11] = assay: Drug uptake in BALB/c mouse heart implanted with mouse 4T1 cells assessed per gram of tissue at 0.18 mg/kg, ip after 12 hrs by HPLC-based fluorescence analysis; format: ADME, organism-based; conditions: in vivo; outline: as §3
Liver [12] = assay: Drug uptake in BALB/c mouse liver implanted with mouse 4T1 cells assessed per gram of tissue at 0.18 mg/kg, ip after 12 hrs by HPLC-based fluorescence analysis; format: ADME, organism-based; conditions: in vivo; outline: as §3
[13] = Drug uptake in BALB/c mouse large intestine implanted with mouse 4T1 cells assessed per gram of tissue at 0.18 mg/kg, ip after 12 hrs by HPLC-based fluorescence analysis; format: ADME, organism-based; conditions: in vivo; outline: as §3
Spleen [14] = assay: Drug uptake in BALB/c mouse spleen implanted with mouse 4T1 cells assessed per gram of tissue at 0.18 mg/kg, ip after 12 hrs by HPLC-based fluorescence analysis; format: ADME, organism-based; conditions: in vivo; outline: as §1
Urinary bladder [15] = assay: Drug uptake in BALB/c mouse bladder implanted with mouse 4T1 cells assessed per gram of tissue at 0.18 mg/kg, ip after 12 hrs by HPLC-based fluorescence analysis; format: ADME, organism-based; conditions: in vivo; outline: as §3
Muscle tissue [16] = assay: Drug uptake in BALB/c mouse muscle implanted with mouse 4T1 cells assessed per gram of tissue at 0.18 mg/kg, ip after 12 hrs by HPLC-based fluorescence analysis; format: ADME, organism-based; conditions: in vivo; outline: as §3
[17] = Drug uptake in BALB/c mouse large intestine implanted with mouse 4T1 cells assessed per gram of tissue at 0.18 mg/kg, ip after 24 hrs by HPLC-based fluorescence analysis; format: ADME, organism-based; conditions: in vivo; outline: as §3
Muscle tissue [18] = assay: Drug uptake in BALB/c mouse muscle implanted with mouse 4T1 cells assessed per gram of tissue at 0.18 mg/kg, ip after 24 hrs by HPLC-based fluorescence analysis; format: ADME, organism-based; conditions: in vivo; outline: as §3
Lung [19] = assay: Drug uptake in BALB/c mouse lung implanted with mouse 4T1 cells assessed per gram of tissue at 0.18 mg/kg, ip after 48 hrs by HPLC-based fluorescence analysis; format: ADME, organism-based; conditions: in vivo; outline: as §3
Heart [20] = assay: Drug uptake in BALB/c mouse heart implanted with mouse 4T1 cells assessed per gram of tissue at 0.18 mg/kg, ip after 72 hrs by HPLC-based fluorescence analysis; format: ADME, organism-based; conditions: in vivo; outline: as §3
Liver [21] = assay: Drug uptake in BALB/c mouse liver implanted with mouse 4T1 cells assessed per gram of tissue at 0.18 mg/kg, ip after 72 hrs by HPLC-based fluorescence analysis; format: ADME, organism-based; conditions: in vivo; outline: as §3
Mus musculus = assay: Drug uptake in mouse 4T1 cells implanted BALB/c mouse assessed as time for drug accumulation at 0.045 to 0.36 mg/kg, ip administered for 48 hrs followed by irradiation at 40 mW/cm2; conditions: in vivo

Drug uptake (4T1 [1]): 1.8 ng/g
Drug uptake [5]: Active
Drug uptake (Plasma): Active
Drug uptake [6]: 80 ng
Drug uptake (Kidney): 38 ng
Drug uptake (Spleen [7]): 90 ng/g
Drug uptake (Urinary bladder [8]): 90 ng/g
Drug uptake (4T1 [9]): 5 ng
Drug uptake (Lung [10]): 30 ng
Drug uptake (Heart [11]): 6 ng/g
Drug uptake (Liver [12]): 60 ng/g
Drug uptake [13]: 41 ng
Drug uptake (Spleen [14]): 55 ng
Drug uptake (Urinary bladder [15]): 95 ng/g
Drug uptake (Muscle tissue [16]): 4 ng
Drug uptake [17]: 60 ng/g
Drug uptake (Muscle tissue [18]): 1.2 ng
Drug uptake (Lung [19]): 11 ng
Drug uptake (Heart [20]): 3.3 ng
Drug uptake (Liver [21]): 14 ng
Time (Mus musculus): 48 h
Structure (SMILES): CN1CC2C3=N/C(=C(/c4c(F)c(F)c(S[C@@H]5O[C@H](CO)[C@@H](O)[C@H](O)[C@H]5O)c(F)c4F)C4=N/C(=C(/c5c(F)c(F)c(F)c(F)c5F)c5ccc([nH]5)/C(c5c(F)c(F)c(S[C@@H]6O[C@H](CO)[C@@H](O)[C@H](O)[C@H]6O)c(F)c5F)=C5/C=CC(=N5)C3c3c(F)c(F)c(F)c(F)c3F)C=C4)C2C1 (stereo not given in full)
Activity (4T1 [2]): Active
pEC50 (HeLa): 9.30
pEC50 [3]: 9.30
pEC50 (4T1 [4]): 9.30
